pEC50: −log10 of the molar value.
Legend:
[1] = target: T1, Peroxisome proliferator-activated receptor gamma (Homo sapiens, UniProt P37231); experiment: Transactivation of human PPARgamma expressed in human HepG2 cells co-transfected with PPRE3-TK-Luc by luciferase reporter gene assay; format: cell-based
T1 sequence (P37231 whole entry): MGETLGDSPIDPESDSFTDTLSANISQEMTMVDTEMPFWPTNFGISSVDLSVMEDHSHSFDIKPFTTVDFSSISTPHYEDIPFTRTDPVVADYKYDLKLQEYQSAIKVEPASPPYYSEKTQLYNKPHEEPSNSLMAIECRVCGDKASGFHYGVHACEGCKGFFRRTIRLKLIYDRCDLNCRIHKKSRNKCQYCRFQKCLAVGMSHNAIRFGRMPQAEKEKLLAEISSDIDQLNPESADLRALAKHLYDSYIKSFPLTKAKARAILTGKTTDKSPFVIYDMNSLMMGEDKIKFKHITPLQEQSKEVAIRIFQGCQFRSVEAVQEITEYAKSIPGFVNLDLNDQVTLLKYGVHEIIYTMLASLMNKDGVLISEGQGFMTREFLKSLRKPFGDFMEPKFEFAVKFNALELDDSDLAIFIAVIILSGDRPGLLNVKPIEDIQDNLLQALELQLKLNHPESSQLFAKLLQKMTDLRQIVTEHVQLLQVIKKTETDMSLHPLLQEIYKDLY
Outline: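 HepG2 cells transfected with pSG5 vector carrying hPPARα, hPPARγ or hPPARδ cDNA, co-transfected with PPRE3-TK-luc. Firefly luciferase activity measured with a commercial kit. β-galactosidase activity read on an ELISA reader. Controls: WY14643 (α), rosiglitazone (γ), GW501516 (δ).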

Mus musculus [2] = experiment: Hypolipidemic activity in Swiss albino mouse assessed as reduction in triglyceride level at 0.003 mg/kg, po; format: functional; parameters: scale not given: the % may be the effect or the level left
Mus musculus [3] = experiment: Hypolipidemic activity in Swiss albino mouse assessed as reduction in triglyceride level at 0.3 mg/kg, po; format: functional; parameters: scale not given: the % may be the effect or the level left
Mus musculus [4] = organism: Mus musculus; experiment: Hypolipidemic activity in Swiss albino mouse assessed as reduction in triglyceride level; format: functional
Mus musculus [5] = experiment: Hypolipidemic activity in db/db mouse assessed as reduction in triglyceride level at 0.3 mg/kg, po; format: functional; parameters: scale not given: the % may be the effect or the level left
Mus musculus [6] = experiment: Hypolipidemic activity in db/db mouse assessed as reduction in triglyceride level at 3 mg/kg, po; format: functional; parameters: scale not given: the % may be the effect or the level left
Rattus norvegicus [7] = experiment: Toxicity in male Wistar rat assessed as adrenal to body weight ratio at 3 mg/kg, po measured after 28 days (reference value: 0.018 +/- 0.001); format: organism-based; parameters: dose 3 mg/kg, route oral; conditions: in vivo, 672 h
Rattus norvegicus [8] = experiment: Toxicity in male Wistar rat assessed as testes to body weight ratio at 3 mg/kg, po measured after 28 days (reference value: 1.075 +/-1 0.106); format: organism-based, Testis; parameters: dose 3 mg/kg, route oral; conditions: in vivo, 672 h
Rattus norvegicus [9] = experiment: Toxicity in male Wistar rat assessed as epididymine to body weight ratio at 30 mg/kg, po measured after 28 days (reference value: 0.391 +/- 0.017); format: organism-based; parameters: dose 30 mg/kg, route oral; conditions: in vivo, 672 h
Rattus norvegicus [10] = experiment: Toxicity in male Wistar rat assessed as thymus to body weight ratio at 30 mg/kg, po measured after 28 days (reference value: 0.081 +/- 0.013); format: organism-based; parameters: dose 30 mg/kg, route oral; conditions: in vivo, 672 h
Rattus norvegicus [11] = experiment: Toxicity in male Wistar rat assessed as creatinine level at 30 mg/kg, po measured after 28 days (reference value: 0.47 +/- 0.03 mg/dl); format: organism-based; parameters: dose 30 mg/kg, route oral; conditions: in vivo, 672 h
Rattus norvegicus [12] = experiment: Toxicity in male Wistar rat assessed as SGOT level at 3 mg/kg, po measured after 28 days (reference value: 135.14 +/- 6.89 U/L); format: organism-based; parameters: dose 3 mg/kg, route oral; conditions: in vivo, 672 h
Rattus norvegicus [13] = experiment: Toxicity in female Wistar rat assessed as hemoglobin level at 3 mg/kg, po measured after 28 days (reference value: 11.90 +/- 0.19 g/dl); format: organism-based; parameters: dose 3 mg/kg, route oral; conditions: in vivo, 672 h
Rattus norvegicus [14] = experiment: Toxicity in female Wistar rat assessed as SGPT level at 30 mg/kg, po measured after 28 days (reference value: 30.44 +/- 1.59 U/L); format: organism-based; parameters: dose 30 mg/kg, route oral; conditions: in vivo, 672 h
Rattus norvegicus [15] = experiment: Toxicity in female Wistar rat assessed as albumin level at 30 mg/kg, po measured after 28 days (reference value: 3.92 +/- 0.18 g.dl); format: organism-based; parameters: dose 30 mg/kg, route oral; conditions: in vivo, 672 h
Rattus norvegicus [16] = experiment: Toxicity in male Wistar rat assessed as ALP level at 30 mg/kg, po measured after 28 days (reference value: 243.88 +/- 20.34 U/L); conditions: in vivo, 672 h

pEC50 [1]: 10.74
Compound: CCO[C@@H](Cc1ccc(OCCc2nc(-c3ccc(C)s3)oc2C)cc1)C(=O)O
Activity (Mus musculus [2]): 41.5%
Activity (Mus musculus [3]): 80.8%
ED50 (Mus musculus [4]): 0.01 mg/kg
Activity (Mus musculus [5]): 51.8%
Activity (Mus musculus [6]): 55.1%
Ratio (Rattus norvegicus [7]): 0.015
Ratio (Rattus norvegicus [8]): 1.152
Ratio (Rattus norvegicus [9]): 0.432
Ratio (Rattus norvegicus [10]): 0.075
Activity (Rattus norvegicus [11]): 0.37 mg/dL
Activity (Rattus norvegicus [12]): 193.51 U/L
Activity (Rattus norvegicus [13]): 11.84 g/dL
Activity (Rattus norvegicus [14]): 35.21 U/L
Activity (Rattus norvegicus [15]): 4.12 g/dL
Activity (Rattus norvegicus [16]): 679.13 U/L
